The list is not random: actives were taken first. Their share in the collection is about 3.1%.
CHO parental Ca: counter-screen for OX1R antagonists: effect in parental CHO cells; parental CHO-K1, ATP-induced calcium, Fluo-8 fluorescence; inhibition, % at 5.6 µM; hit rate 0.63% among 330,000; AID 463079;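 active = inhibition above that plate's mean sample inhibition plus 3 SD, cut at about 26% in these data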;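 note: 0% = ATP-challenged DMSO wells and 100% = DMSO wells without ATP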
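Test system: untransfected parental CHO cell line. Compound: one dose, 5.6 µM nominal. Detection: intracellular calcium via Fluo-8 no-wash fluorescent dye. Measure: % inhibition. Benchmarks: ATP-challenged DMSO wells low, unchallenged DMSO wells high.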
OX1R antag-1: blocks the human orexin 1 receptor; O43613; CHO/OX1R cells, Fluo-8 calcium fluorescence, orexin A; inhibition, % at 5 µM; hit rate 0.43% among 330,000; AID 434989;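 active = inhibition above its plate's threshold, mean inhibition of all tested compounds on the plate plus 3 SD, cut at about 37% in these data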;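 note: 0% = orexin A challenge wells and 100% = SB-334867-A antagonist wells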
Target sequence (O43613 whole entry, looked up): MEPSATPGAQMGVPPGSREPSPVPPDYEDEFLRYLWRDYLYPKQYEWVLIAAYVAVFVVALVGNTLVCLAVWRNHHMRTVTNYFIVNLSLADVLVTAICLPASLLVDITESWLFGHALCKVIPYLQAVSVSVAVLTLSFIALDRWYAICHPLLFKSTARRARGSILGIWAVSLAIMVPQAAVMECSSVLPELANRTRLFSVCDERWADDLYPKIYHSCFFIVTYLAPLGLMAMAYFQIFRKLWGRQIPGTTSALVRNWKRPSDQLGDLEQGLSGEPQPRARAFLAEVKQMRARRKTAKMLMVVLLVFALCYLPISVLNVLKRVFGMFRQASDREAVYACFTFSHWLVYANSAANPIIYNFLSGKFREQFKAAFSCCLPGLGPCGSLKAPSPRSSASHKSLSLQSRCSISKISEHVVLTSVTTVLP
GalR3 antagonist: human GalR3 antagonism | inhibition, % at 3 µM | AID 651719 | hit rate 0.44% among 360,000 | O60755 | HEK293 GalR3-CNG cAMP membrane potential fluorescence; galR3 body fused to GalR1 C-terminus;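 active = inhibition above the screen-wide average plus 3 SD, cut at about 13% in these data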;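 note: forskolin and galanin both at EC90 stimulate the cells; cAMP rise reported by CNG channel membrane potential dye signal; 0% = forskolin plus galanin with DMSO and 100% = forskolin alone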
Target sequence (O60755 1-299 limits assumed): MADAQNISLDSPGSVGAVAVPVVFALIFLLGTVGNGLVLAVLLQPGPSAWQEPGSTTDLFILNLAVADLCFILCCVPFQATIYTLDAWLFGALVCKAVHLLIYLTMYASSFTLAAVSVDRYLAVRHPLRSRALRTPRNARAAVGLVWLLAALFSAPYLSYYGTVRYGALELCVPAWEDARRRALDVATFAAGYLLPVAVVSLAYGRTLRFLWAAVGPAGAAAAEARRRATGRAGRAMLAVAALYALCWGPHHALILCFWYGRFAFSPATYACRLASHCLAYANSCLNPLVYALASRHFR
OX1R antag-2: OX1R (human) antagonism. O43613. OX1R-expressing cells, FRET antagonist read-out. inhibition, % at 6.6 µM. hit rate 1.8% among 330,000. AID 485270; in the data active = inhibition mostly above about 38%, no sharp cut-off; inactive = mostly below about 40%;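 note: 0% = agonist challenge alone and 100% = reference antagonist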
GPR7 antagonist: human neuropeptides B/W receptor 1 antagonism; P48145; GPR7-expressing cells, fluorescence antagonist assay; inhibition, % at 4.4 µM; hit rate 1.1% among 290,000; AID 1861; in the data active = inhibition above about 16%, passing the limit was not always enough;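 note: cells stimulated with the agonist NPW; 0% = agonist with vehicle and 100% = vehicle without agonist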
Starred values were filed as active, the others as inactive; / = no result shown.

SMILES	CHO parental Ca	OX1R antag-1	GalR3 antagonist	OX1R antag-2	GPR7 antagonist
Cc1ccc(C(=O)NCC(c2ccco2)N2CCCCC2)s1 (stereo not drawn)	-5.7	-4.4	-6.2	-8.9	/
COc1ccccc1C(=O)NCCC(=O)NCC1CCCCC1	-7.1	-11.6	0.3	10.3	/
CCOc1cc(N2CCOCC2)c(OCC)cc1NC(=O)COc1ncnc2ccccc12	-18.0	-13.0	-3.5	1.5	-5.3
NC(=O)COc1c(-c2ccc(Br)o2)oc2ccccc2c1=O	-12.7	7.2	/	71.7*	-18.6
Cc1cccc(OCC(=O)NC(C)C(=O)N/N=C/c2c(OCc3ccccc3)ccc3ccccc23)c1 (stereo not drawn)	-6.4	2.5	/	43.2*	-6.5
O=C(NCc1cc(Cl)cc(Cl)c1)c1ccc2nc([C@H]3C[C@H](O)[C@@H](CO)O3)[nH]c2c1	/	/	-0.7	/	/
O=C(Nc1ccc(S(=O)(=O)N2CCOCC2)cc1)c1ccc(CN2CCc3ccccc3C2)cc1	51.2*	68.7*	/	47.3	9.4
O=C(NCCc1c[nH]c2ccccc12)C(=O)c1c[nH]c2ccccc12	-18.0	-4.4	-0.7	11.7	-6.0
COC(=O)C1CCCN1S(=O)(=O)c1ccc2ccccc2c1 (stereo not drawn)	-17.1	-7.3	-9.0	11.6	-0.4
COc1cc(OC)cc(C(=O)NC(=S)Nc2nnn(C)n2)c1	-13.8	-11.6	-3.5	-2.2	-14.1
CCOC(=O)c1noc2c1CCC2	/	/	3.8	/	/
O=C(NC1(C(=O)NC2CCCCC2)CCCCC1)c1ccccn1	-10.4	-16.7	-2.1	12.5	-0.5
OC(c1ccccc1)c1nc(-c2csc3ccccc23)cs1 (stereo not drawn)	/	/	-4.9	/	/
Cc1ccc(S(=O)(=O)N2[C@@H](c3ccccc3)C(C(=O)O)=CC[C@H]2c2ccc(Cl)c(Cl)c2)cc1	-13.6	-4.9	-1.0	55.4*	/
CC(C)C(c1nnnn1C(C)(C)C)N1CCC(Cc2ccccc2)CC1 (stereo not drawn)	41.8*	-4.7	-1.3	6.4	0.6
COc1ccc(Nc2cc(NCCCO)c([N+](=O)[O-])c3nonc23)cc1	-16.4	-6.4	-10.4	49.0*	1.4
CCOC(=O)[C@]12CCC=C1N(Cc1ccc3c(c1)OCO3)C(=O)[C@H](CC(=O)N1CCOCC1)C2	/	/	-5.7	/	/
COc1cc2cnc(-c3ccsc3)cc2cc1OC	-10.8	-26.8	-5.3	14.4	/
O=[N+]([O-])c1ccc(-n2nnnc2-c2ccccc2)cc1	-1.3	-1.6	-3.9	54.1*	3.0
COc1ccc2[nH]c(C(=O)O)c(NS(=O)(=O)c3ccc(Cl)s3)c2c1	-10.9	0.2	-5.0	5.2	2.8
CSc1ccc(CN(C)Cc2cc(=O)oc3c(C)c(C)ccc23)cc1	52.8*	-14.8	-14.5	12.0	-7.3
O=C(c1ccc([N+](=O)[O-])o1)N1CCCCCC1	1.1	-14.4	-0.7	27.8*	/
COC(=O)c1cc2c(=O)n3ccccc3nc2n(C(C)C)c1=N	/	/	/	/	1.6
CCOC(=O)N/N=C\c1ccc([N+](=O)[O-])s1	-4.3	-4.1	-7.0	52.4*	-2.8
CCOC(=O)C(C)Sc1nc2c(c(=O)[nH]c(=O)n2C)n1CCc1ccccc1 (stereo not drawn)	-17.2	-5.3	-1.8	30.3	23.2
SMILES	CHO parental Ca	OX1R antag-1	GalR3 antagonist	OX1R antag-2	GPR7 antagonist
COc1ccc(C2CC(c3ccccc3)=NN2C(=O)COC(=O)c2cc(S(=O)(=O)N3CCOCC3)ccc2F)cc1 (stereo not drawn)	-5.4	-27.0	0.2	14.9	20.9*
Cc1ccc(C(=O)N(CCc2ccccc2)Cc2ccccc2)cc1S(=O)(=O)N1CCOCC1	/	/	-5.6	/	/
CC1C(=O)N(Cc2cn(CCC3OCCO3)nn2)CCS(=O)(=O)N1Cc1ccc(-c2ccc(F)nc2)cc1 (stereo not drawn)	/	/	-4.3	/	/
CCN(CC)c1ccc2nc3c4ccccc4c(=O)cc-3oc2c1	/	/	-16.7	/	19.9
COc1ccc(C)cc1NC(=O)C1CCN(S(=O)(=O)c2cccc3cccnc23)CC1	-9.7	-23.8	4.5	5.5	-7.5
CN(C)CC[n+]1ccc(C(=O)c2ccccc2)cc1	-3.0	-11.4	-4.6	52.2*	-12.7
CC(=O)c1c(-c2ccccc2)c2cc(Cl)ccc2[nH]c1=O	-18.8	2.2	-4.2	66.7*	-3.9
CN(c1ccccc1)S(=O)(=O)c1cccc(NC(=O)CN2CCCc3ccccc32)c1	32.9*	11.8	-1.6	24.2	-1.5
Nc1cc(S(=O)(=O)Nc2ccccc2Cl)ccc1N1CCCCC1	30.4*	45.3*	-8.0	24.5	/
COCc1ccc(C(=O)Nc2cccc(S(=O)(=O)N(C)c3ccccc3)c2)cc1	-1.7	-19.5	-8.3	15.0	/
COCCCNC(=O)c1nnn2c1nc(N)c1cc(Cl)ccc12	/	/	-5.9	/	/
CCOP(=O)(OCC)C(NC(=O)c1cc([N+](=O)[O-])cc([N+](=O)[O-])c1)C(F)(F)F (stereo not drawn)	-16.7	-26.1	-7.0	67.5*	-1.6
O=C(C[C@H]1CC[C@H](NC(=O)C2CCOCC2)[C@@H](CO)O1)NCc1ccncc1	/	/	-4.2	/	/
CC(C)(C)OC(=O)NCCCCCNC(=O)c1nc[nH]c1C(=O)NCc1ccc(CNC(=O)OC(C)(C)C)cc1	40.4*	57.7*	-3.2	14.8	/
CCN(CC(O)CON=C1c2ccccc2-c2ccccc21)S(=O)(=O)c1ccc(C)cc1 (stereo not drawn)	-20.4	25.7	-4.0	72.7*	-16.4
COc1ccc(C(=O)NCCCNC(=O)c2cc3ccccc3[nH]2)cc1OC	-21.8	-4.7	-7.6	70.0*	-17.0
CN(C)c1ccc(C(=O)C(=O)N2CCN(c3ccccc3)CC2)cc1	/	/	2.6	/	/
CCOC(=O)CCS(=O)(=O)c1nc(-c2ccccc2)cc(C(F)(F)F)n1	-6.6	-10.1	/	38.9	25.6*
Cc1cccc(NC(=O)C2CCCN(S(=O)(=O)c3cccc4cccnc34)C2)c1 (stereo not drawn)	-16.3	5.5	-0.4	53.6*	-14.1
CCN1C(=O)/C(=C2\C=Cc3ccccc3N2CC)SC1=S	-8.0	-21.0	-0.7	33.5	2.1
O=C(Nc1ccc(Cl)cn1)C1CCCN1S(=O)(=O)c1ccc(Cl)cc1 (stereo not drawn)	-30.9	36.6	-8.2	64.1*	-6.3
S=c1sc2c(Cl)ncnc2n1-c1ccccc1	/	/	-10.5	/	74.5*
CC(NS(=O)(=O)c1ccc2c(c1)C(=O)c1cc(S(=O)(=O)NC(C)C(=O)O)ccc1-2)C(=O)O (stereo not drawn)	0.9	-4.8	-2.4	59.8*	-12.2
O=C(Cc1csc(NC(=O)Nc2ccc(Cl)cc2)n1)NCc1ccccn1	-10.0	-17.4	1.3	5.8	/
CC1CCCc2sc3ncn(N)c(=N)c3c21 (stereo not drawn)	-11.9	-26.2	2.6	21.5	-2.2
SMILES	CHO parental Ca	OX1R antag-1	GalR3 antagonist	OX1R antag-2	GPR7 antagonist
C[C@@H]1CN([C@@H](C)CO)C(=O)CCCn2nncc2CO[C@H]1CN(C)CC1CC1	/	/	2.3	/	/
COc1ccccc1-n1c(-c2cccnc2)n[nH]c1=S	-3.2	0.2	-7.2	12.1	-5.0
O=C(CSc1cn(CCNC(=O)c2cccs2)c2ccccc12)NCc1ccccc1	-14.8	-4.8	/	41.2*	5.8
Cc1ccc([N+](=O)[O-])c(C(=O)N/N=C/c2cccnc2)c1	-5.4	-2.5	-5.0	41.5*	-5.2
OCc1cccc(-c2csc(C(O)c3ccccc3)n2)c1 (stereo not drawn)	/	/	-3.1	/	/
COC(=O)c1c(NC(=O)c2ccccc2)sc2c1CC(C)(C)NC2(C)C	-9.5	-13.7	3.4	6.3	-11.4
Cc1ccc(S(=O)(=O)CCC(=O)OCC(=O)c2c(N)n(CC(C)C)c(=O)n(C)c2=O)cc1	-5.6	-10.9	-4.5	15.1	-15.5

Bioassay records: PubChem, The Scripps Research Institute Molecular Screening Center
